What was measured:
[1] = test system: intracranial self-stimulation (medial forebrain bundle); conditions: rats; racemate, earlier report ref 15; cited from earlier work
[2] = biological target: SERT (Rattus norvegicus, UniProt P31652); assay: Inhibition of [3H]serotonin reuptake at SERT in rat brain synaptosomes; type: biochemical; conditions: 5 nM [3H]serotonin, data not shown
How it was run: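 Synaptosomes prepared from rat whole brain minus caudate and cerebellum after CO2 euthanasia. Uptake began by adding tissue suspension to Krebs-phosphate buffer, pH 7.4, containing 0.05 mM pargyline, BSA, ascorbic acid, test compound and 5 nM [3H]serotonin. Unlabeled blockers of competing transporters were included. The assay ended by rapid vacuum filtration through GF/B filters, and retained radioactivity was measured by scintillation counting.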

[3] = biological target: NET (Rattus norvegicus, UniProt Q63380); assay: Inhibition of [3H]norepinephrine reuptake at NET in rat brain synaptosomes; type: biochemical; conditions: for efficacy as inhibitor of reuptake at NET: dose-response, Figure 1B
[4] = biological target: DAT (Rattus norvegicus, UniProt P23977); assay: Inhibition of [3H]dopamine reuptake at DAT in rat caudate synaptosomes; type: biochemical; conditions: for efficacy as inhibitor of reuptake at DAT: dose-response, Figure 1A; for EC50: read-out: EC50, DAT uptake inhibition
[5] = test system: intracranial self-stimulation (medial forebrain bundle); assay: Intracranial self-stimulation; type: in vivo, rat; conditions: rats, i.p.
[6] = ratio of reuptake inhibition potencies

NET, sequence (Q63380 1-617): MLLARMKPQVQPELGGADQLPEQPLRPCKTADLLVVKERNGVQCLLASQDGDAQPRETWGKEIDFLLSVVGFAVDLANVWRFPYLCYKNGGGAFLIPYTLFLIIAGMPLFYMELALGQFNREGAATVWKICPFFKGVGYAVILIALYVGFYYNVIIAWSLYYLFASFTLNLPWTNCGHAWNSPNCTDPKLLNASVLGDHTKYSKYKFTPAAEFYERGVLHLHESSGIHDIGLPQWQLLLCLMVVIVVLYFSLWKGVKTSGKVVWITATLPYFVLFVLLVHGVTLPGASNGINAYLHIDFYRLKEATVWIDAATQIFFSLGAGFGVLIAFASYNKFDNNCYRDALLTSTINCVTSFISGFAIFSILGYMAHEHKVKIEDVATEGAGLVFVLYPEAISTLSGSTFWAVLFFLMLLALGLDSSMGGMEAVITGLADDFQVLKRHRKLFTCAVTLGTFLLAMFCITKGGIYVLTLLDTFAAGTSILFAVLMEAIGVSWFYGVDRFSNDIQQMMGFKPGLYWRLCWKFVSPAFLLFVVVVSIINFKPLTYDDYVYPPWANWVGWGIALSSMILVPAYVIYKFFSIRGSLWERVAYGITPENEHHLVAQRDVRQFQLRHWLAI
DAT, sequence (P23977 whole entry): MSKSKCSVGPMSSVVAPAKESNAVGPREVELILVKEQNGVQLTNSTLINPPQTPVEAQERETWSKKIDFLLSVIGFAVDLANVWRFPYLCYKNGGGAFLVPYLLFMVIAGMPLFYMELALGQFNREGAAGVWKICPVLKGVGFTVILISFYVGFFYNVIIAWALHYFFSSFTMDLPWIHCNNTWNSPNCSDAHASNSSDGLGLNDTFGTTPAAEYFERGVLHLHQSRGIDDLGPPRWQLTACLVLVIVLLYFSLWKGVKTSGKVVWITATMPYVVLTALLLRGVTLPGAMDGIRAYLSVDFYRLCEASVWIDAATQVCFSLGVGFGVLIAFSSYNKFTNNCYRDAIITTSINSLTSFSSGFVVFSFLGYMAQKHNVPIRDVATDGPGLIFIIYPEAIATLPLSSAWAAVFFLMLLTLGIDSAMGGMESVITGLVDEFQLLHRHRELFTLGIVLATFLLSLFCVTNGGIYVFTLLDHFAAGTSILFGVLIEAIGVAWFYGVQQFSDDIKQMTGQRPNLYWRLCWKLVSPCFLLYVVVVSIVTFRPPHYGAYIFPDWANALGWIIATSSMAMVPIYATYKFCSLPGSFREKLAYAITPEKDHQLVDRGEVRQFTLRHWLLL
SERT, sequence (P31652 whole entry): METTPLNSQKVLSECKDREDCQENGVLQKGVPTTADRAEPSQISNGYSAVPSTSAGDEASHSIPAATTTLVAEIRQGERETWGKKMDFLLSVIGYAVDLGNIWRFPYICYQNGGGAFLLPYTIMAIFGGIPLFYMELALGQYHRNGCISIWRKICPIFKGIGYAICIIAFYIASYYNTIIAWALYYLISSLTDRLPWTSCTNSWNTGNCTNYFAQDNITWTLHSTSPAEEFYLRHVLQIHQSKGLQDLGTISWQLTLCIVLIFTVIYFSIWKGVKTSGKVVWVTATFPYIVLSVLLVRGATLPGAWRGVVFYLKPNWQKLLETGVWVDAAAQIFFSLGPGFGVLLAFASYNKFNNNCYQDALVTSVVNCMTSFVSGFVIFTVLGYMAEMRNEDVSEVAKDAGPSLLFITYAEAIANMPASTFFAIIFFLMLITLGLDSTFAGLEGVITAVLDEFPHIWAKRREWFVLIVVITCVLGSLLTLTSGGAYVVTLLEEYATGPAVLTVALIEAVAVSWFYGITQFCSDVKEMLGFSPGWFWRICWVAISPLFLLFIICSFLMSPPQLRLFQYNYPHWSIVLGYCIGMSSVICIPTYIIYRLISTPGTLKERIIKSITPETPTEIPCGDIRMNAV

Row | Compound | doses producing significant facilitation of ICSS [1] | concentration up to which reuptake of [3H]serotonin at SERT was not inhibited [2] | efficacy as inhibitor of reuptake at NET [3] | efficacy as inhibitor of reuptake at DAT [4] | EC50 [4] | dose without effect on ICSS relative to the lowest effective dose of S(+)MDPV ([5]; up to 10 mg/kg) | effect on ICSS relative to vehicle, posthoc analysis ([5]; doses of 0.32 and 1.0 mg/kg, one-way ANOVA, Dunnett's posthoc) | effect on ICSS frequency–rate curve (%MCR) ([5]; S(+)MDPV 0.32 mg/kg, R(−)MDPV 3.2 mg/kg, Figure 2B,C) | fold more potent as reuptake inhibitor than R(−)MDPV at NET [3, 6] | fold more potent than cocaine at NET [3, 6] | potency relative to the racemate at NET ([3]; reuptake inhibition) | fold more potent as reuptake inhibitor than R(−)MDPV at DAT [4, 6] | fold more potent than cocaine at DAT [4, 6] | potency relative to the racemate at DAT ([4]; reuptake inhibition)
1 | CCCC(C(=O)c1ccc2c(c1)OCO2)N1CCCC1 (racemic) [(±)MDPV (3), methylenedioxypyrovalerone] | ≥ 0.32 mg/kg | > 10 µM | fully efficacious | fully efficacious | 4.85 nM |  |  |  |  |  |  |  |  | 
2 | CCC[C@H](C(=O)c1ccc2c(c1)OCO2)N1CCCC1.Cl [R(−)MDPV (3R), R(−)-Methylendioxypyrovalerone Hydrochloride] |  |  |  |  | 383 nM | > 100 fold |  |  |  |  |  |  |  | 
3 | CCC[C@@H](C(=O)c1ccc2c(c1)OCO2)N1CCCC1.Cl [S(+)MDPV (3S), S(+)-Methylendioxypyrovalerone Hydrochloride] |  |  | fully efficacious | fully efficacious | 2.13 nM |  | significantly facilitated ICSS | leftward shift in the ICSS frequency–rate curve | ~80 fold | 40 fold | approximately twice as potent | approximately 200 fold | 100 fold | approximately twice as potent

Source: publication PMC5349769 (ACS chemical neuroscience, 2015)
